Laboratory results reported in ChEMBL document CHEMBL4261512, “Discovery of novel trimethoxy-ring BRD4 bromodomain inhibitors: AlphaScreen assay, crystallography and cell-based assay” (Medchemcomm, 2017).
Blank lines part the entries; values can stand above or below the compound they belong to.

Legend:
[1] = target: T1, Bromodomain-containing protein 4 (Homo sapiens, UniProt O60885); test: Inhibition of SGRG-K(Ac)-GG-K(Ac)-GLGK(Ac)-GGA-K(Ac)-RHRKVGG-K(Biotin) binding to N-terminal 6xHis-tagged human BRD4 bromodomain 1 expressed in Escherichia coli BL21 (DE3) at 50 uM preincubated for 10 mins followed by peptide addition and measured after 10 mins by AlphaScreen assay relative to control
Method in brief: (§1)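 AlphaScreen peptide displacement. His-tagged BRD4 BD1 preincubated 10 min at room temperature with compound in buffer (0.1% Triton X-100, 1 mM DTT, 0.1% BSA). Then 25 nM biotinylated tetra-acetylated H4-type peptide added for 10 min, Ni-chelate acceptor beads for 30 min, and streptavidin donor beads for 30 min in subdued light. Alpha signal read; JQ-1 as control. IC50 from four-parameter log-logistic fit.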

[2] = target: T1, Bromodomain-containing protein 4; test: Inhibition of SGRG-K(Ac)-GG-K(Ac)-GLGK(Ac)-GGA-K(Ac)-RHRKVGG-K(Biotin) binding to N-terminal 6xHis-tagged human BRD4 bromodomain 1 expressed in Escherichia coli BL21 (DE3) preincubated for 10 mins followed by peptide addition and measured after 10 mins by AlphaScreen assay; method in brief: as §1
[3] = target: T1, Bromodomain-containing protein 4; test: Binding affinity to N-terminal 6xHis-tagged human BRD4 bromodomain 1 expressed in Escherichia coli BL21 (DE3) assessed as change in melting temperature by SYPRO orange dye-based RT-PCR method
MV4-11 [4] = test: Antiproliferative activity against human MV4-11 cells after 7 days by Alamar blue assay; assay type: functional, cell-based
Method in brief: (§2)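 MV4-11 cells in RPMI 1640 with 10% FBS and 1% Pen/Strep at 37 °C, 5% CO2. Seeded at 1 × 10⁵–3 × 10⁵, settled 30 min, then given graded compound concentrations or DMSO for three or seven days. Alamar Blue added for 3 h at 37 °C; fluorescence read at ex 544/em 590 nm. Viability normalized to control; IC50 fitted from the dose–response.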

[5] = target: T1, Bromodomain-containing protein 4; test: Inhibition of BRD4 in human MV4-11 cells assessed as downregulation of Bcl-2 gene expression after 6 hrs by qRT-PCR method; assay type: cell-based
Method in brief: (§3)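 MV4-11 cells given compound at varied concentrations (10 and 30 μM) for 6 h. Bcl-2, c-Myc and CDK6 transcripts quantified by real-time quantitative PCR relative to untreated control.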

[6] = target: T1, Bromodomain-containing protein 4; test: Binding affinity to N-terminal 6xHis-tagged human BRD4 bromodomain 1 expressed in Escherichia coli BL21 (DE3) assessed as change in melting temperature at 200 uM by SYPRO orange dye-based RT-PCR method (reference value: 0 degC)
[7] = target: T1, Bromodomain-containing protein 4; test: Inhibition of BRD4 in human MV4-11 cells assessed as downregulation of c-Myc protein expression after 6 hrs by Western blot method; assay type: cell-based
Method in brief: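 MV4-11 cells seeded at 3 × 10⁵ in 6-well plates, settled 30 min, then given graded compound concentrations or DMSO for 6 h. Probed with rabbit anti-c-Myc mAb and HRP-labelled secondary.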

[8] = target: T1, Bromodomain-containing protein 4; test: Inhibition of BRD4 in human MV4-11 cells assessed as downregulation of c-Myc gene expression after 6 hrs by qRT-PCR method; assay type: cell-based; method in brief: as §3
MV4-11 [9] = test: Cell cycle arrest in human MV4-11 cells assessed as accumulation at S phase at 50 uM after 24 hrs by propidium iodide staining-based flow cytometric method (reference value: 33.52%); assay type: functional
MV4-11 [10] = test: Induction of apoptosis in human MV4-11 cells assessed as necrotic cells at 50 uM after 72 hrs by annexin-V-FITC/propidium iodide staining-based flow cytometric method (reference value: 0%); assay type: functional
Method in brief: (§4)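 MV4-11 cells seeded at 3 × 10⁵ in 6-well plates, settled 30 min, then given compound or DMSO for 72 h. Resuspended in 1× binding buffer with Annexin V-FITC for 15 min at room temperature in the dark, then PI added 5 min before flow cytometry. Populations quantified with the instrument software.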

MV4-11 [11] = test: Cell cycle arrest in human MV4-11 cells assessed as accumulation at G2 phase at 50 uM after 24 hrs by propidium iodide staining-based flow cytometric method (reference value: 11.98%); assay type: functional
MV4-11 [12] = test: Induction of apoptosis in human MV4-11 cells assessed as late apoptotic cells at 50 uM after 72 hrs by annexin-V-FITC/propidium iodide staining-based flow cytometric method (reference value: 2.14%); assay type: functional; method in brief: as §4
MV4-11 [13] = test: Induction of apoptosis in human MV4-11 cells assessed as early apoptotic cells at 50 uM after 72 hrs by annexin-V-FITC/propidium iodide staining-based flow cytometric method (reference value: 1.64%); assay type: functional; method in brief: as §4
MV4-11 [14] = test: Induction of apoptosis in human MV4-11 cells assessed as viable cells at 50 uM after 72 hrs by annexin-V-FITC/propidium iodide staining-based flow cytometric method (reference value: 96.2%); assay type: functional; settings: MV4-11, 72 h, read-out: Activity; method in brief: as §4
[15] = target: T1, Bromodomain-containing protein 4; test: Inhibition of BRD4 in human MV4-11 cells assessed as downregulation of CDK6 gene expression after 6 hrs by qRT-PCR method; assay type: cell-based; method in brief: as §3
MV4-11 [16] = test: Cell cycle arrest in human MV4-11 cells assessed as accumulation at G1 phase at 50 uM after 24 hrs by propidium iodide staining-based flow cytometric method (reference value: 54.50%); assay type: functional
MV4-11 [17] = test: Antiproliferative activity against human MV4-11 cells after 3 days by Alamar blue assay; assay type: functional, cell-based; method in brief: as §2
[18] = target: T1, Bromodomain-containing protein 4; test: Binding affinity to N-terminal 6xHis-tagged human BRD4 bromodomain 1 expressed in Escherichia coli BL21 (DE3) assessed as change in melting temperature at 100 uM by SYPRO orange dye-based RT-PCR method (reference value: 0 degC)
MV4-11 [19] = test: Cell cycle arrest in human MV4-11 cells assessed as accumulation at G2 phase after 24 hrs by propidium iodide staining-based flow cytometric method (reference value: 11.98%); assay type: functional
MV4-11 [20] = test: Induction of apoptosis in human MV4-11 cells assessed as early apoptotic cells after 72 hrs by annexin-V-FITC/propidium iodide staining-based flow cytometric method (reference value: 1.64%); assay type: functional; method in brief: as §4
MV4-11 [21] = test: Cell cycle arrest in human MV4-11 cells assessed as accumulation at G1 phase after 24 hrs by propidium iodide staining-based flow cytometric method (reference value: 54.50%); assay type: functional
MV4-11 [22] = test: Induction of apoptosis in human MV4-11 cells assessed as late apoptotic cells after 72 hrs by annexin-V-FITC/propidium iodide staining-based flow cytometric method (reference value: 2.14%); assay type: functional; method in brief: as §4
MV4-11 [23] = test: Induction of apoptosis in human MV4-11 cells assessed as necrotic cells after 72 hrs by annexin-V-FITC/propidium iodide staining-based flow cytometric method (reference value: 0%); assay type: functional; method in brief: as §4
MV4-11 [24] = test: Cell cycle arrest in human MV4-11 cells assessed as accumulation at S phase after 24 hrs by propidium iodide staining-based flow cytometric method (reference value: 33.52%); assay type: functional
MV4-11 [25] = test: Induction of apoptosis in human MV4-11 cells assessed as viable cells after 72 hrs by annexin-V-FITC/propidium iodide staining-based flow cytometric method (reference value: 96.2%); assay type: functional; method in brief: as §4

SMILES: COC(=O)C(CCSC)NC(=O)c1cc(OC)c(OC)c(OC)c1 (configuration not stated)
- IC50 [2]: 2.1 µM

SMILES: CCC(CO)NC(=O)c1cc(OC)c(OC)c(OC)c1 (configuration not stated)
- inhibition [1]: 94%

SMILES: COc1cc(C(=O)Nc2ccnn2C2CCCC2)cc(OC)c1OC
- Activity [3]: Dose-dependent effect
- Activity (MV4-11 [4]): Dose-dependent effect
- inhibition [5]: Dose-dependent effect
- ΔTm [6]: 3.31 °C
- inhibition [7]: Dose-dependent effect
- inhibition [8]: Dose-dependent effect
- Activity (MV4-11 [9]): 16.83%
- Activity (MV4-11 [10]): 0.073%
- IC50 [2]: 2.01 µM
- Activity (MV4-11 [11]): 16.83%
- Activity (MV4-11 [12]): 6.86%
- Activity (MV4-11 [13]): 4.06%
- viability at 50 µM (MV4-11 [14]): 89%
- inhibition [15]: Dose-dependent effect
- Activity (MV4-11 [16]): 79.1%
- Activity (MV4-11 [17]): Dose-dependent effect
- ΔTm [18]: 1.9 °C

SMILES: COc1cc(C(=O)Nc2nnc(C)s2)cc(OC)c1OC
- inhibition [1]: 90%

SMILES: COc1cc(C(=O)NCC2CCCO2)cc(OC)c1OC (configuration not stated)
- inhibition [1]: 94%

SMILES: COc1cc(C(=O)Nc2nccs2)cc(OC)c1OC
- IC50 [2]: 4.3 µM

SMILES: COc1cc2c(cc1-c1c(C)noc1C)ncc1[nH]c(=O)n([C@H](C)c3ccccn3)c12
- Activity (MV4-11 [19]): 2.78%
- Activity (MV4-11 [20]): 18.4%
- Activity (MV4-11 [21]): 90.86%
- Activity (MV4-11 [22]): 33.1%
- Activity (MV4-11 [23]): 0.718%
- Activity (MV4-11 [24]): 6.36%
- Activity (MV4-11 [25]): 47.8%

SMILES: COc1cc(C(=O)NCCOc2ccccc2)cc(OC)c1OC
- IC50 [2]: 6.6 µM

SMILES: COc1cc(C(=O)NCCCn2ccnc2)cc(OC)c1OC
- inhibition [1]: 90%

The remaining lines, values ahead:

- inhibition [1]: 96%
SMILES: COc1cc(C(=O)Nc2nc(C)cs2)cc(OC)c1OC

- IC50 [2]: 8.5 µM
SMILES: COC(=O)C(CC(C)C)NC(=O)c1cc(OC)c(OC)c(OC)c1 (configuration not stated)

- inhibition [1]: 90%
SMILES: CCc1nnc(NC(=O)c2cc(OC)c(OC)c(OC)c2)s1

- inhibition [1]: 90%
SMILES: COc1cc(C(=O)NC2CCCC2)cc(OC)c1OC

- IC50 [2]: 6.4 µM
SMILES: COc1cc(C(=O)NCCc2cccs2)cc(OC)c1OC

- IC50 [2]: 11 µM
SMILES: COCc1nnc(NC(=O)c2cc(OC)c(OC)c(OC)c2)s1
